Assay outcomes deposited in PubChem by several laboratories.
IMP-1 inh = inhibitors of Pseudomonas aeruginosa IMP-1 metallo-beta-lactamase; purified IMP-1, nitrocefin hydrolysis, epi-absorbance fluorescence; inhibition, % at 5.6 µM; 0.45% of 290,000 active;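 active means inhibition above the mean plus 3 SD of all compounds in the same screening run, cut at about 4.5% in these data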;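 further: 0% = IMP-1 with DMSO and 100% = DMSO wells lacking enzyme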
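Material – recombinant IMP-1 enzyme, purified · Amount – IMP-1 0.2 nM before substrate addition · Medium – HEPES buffer pH 7.1 with ZnSO4 and Brij 35 · Timing – 25 °C, 15 min preincubation, 25 min reaction · Measured by – plate fluorescence quenching by hydrolysis product, ex 480/em 530 nm · Read-out – percent enzyme inhibition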
GLD-1 RNA inh = GLD-1-TGE RNA interaction inhibition (C. elegans); Q17339; purified GLD-1 + fluorescein TGE RNA, fluorescence polarization; inhibition, % at 5.96 µM; 0.44% of 320,000 active;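 active means percent inhibition above a per-plate cutoff, the plate mean of test compounds plus 3 SD, cut at about 30% in these data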;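 further: 0% = DMSO wells with GLD-1 and probe and 100% = wells lacking GLD-1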
Bcl-xL primary = blocks human Bcl-xL binding to Bim BH3 peptide | GST-Bcl-xL / FITC-Bim BH3 peptide fluorescence polarization | 0.7% of 320,000 active | Q07817 | AID 2129 | inhibition, % at 10.9 µM;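 active means inhibition above the mean of all tested compounds plus 3 SD, cutoff set per campaign, cut at about 30% in these data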;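 further: 0% = DMSO wells and 100% = unlabeled Bim-BH3 peptide competitor; inhibitors lower millipolarization by displacing the labeled peptide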
EBV gp42 block = inhibitors of Epstein-Barr virus glycoprotein 42 | inhibition, % (tested at 21.74 µM) | AID 1085 | 0.42% of 220,000 active | Fluorescence polarization binding assay, mP read-out; in the data active means inhibition above about 50%
VIM-2 inh = inhibitors of Pseudomonas aeruginosa VIM-2 metallo-beta-lactamase | AID 1527 | 0.89% of 290,000 active | purified VIM-2, nitrocefin hydrolysis, epi-absorbance fluorescence | inhibition, % at 5.6 µM;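 active means inhibition above the mean of all tested compounds plus 3 SD, cutoff set per screening run, cut at about 7.5% in these data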;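 further: red hydrolysis product quenches plate fluorescence so inhibitors raise well fluorescence; 0% = enzyme with DMSO and 100% = DMSO without enzyme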
MEX-5 binding = C. elegans MEX-5 TCR-2 RNA binding activity; Q9XUB2; MEX-5/FITC-TCR2 RNA binding, fluorescence polarization; stronger effect = lower value; activity score (negative = inhibition of binding), % at 10 µM; 0.38% of 300,000 active; AID 1832;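 active means inhibition past about -25% in most replicates, and total fluorescence under double the plate's negative control median, limit read from the data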;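 further: 0% = DMSO and -100% = 5 µM competing unlabeled TCR2 RNA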
Target sequence (Q9XUB2 whole entry, looked up): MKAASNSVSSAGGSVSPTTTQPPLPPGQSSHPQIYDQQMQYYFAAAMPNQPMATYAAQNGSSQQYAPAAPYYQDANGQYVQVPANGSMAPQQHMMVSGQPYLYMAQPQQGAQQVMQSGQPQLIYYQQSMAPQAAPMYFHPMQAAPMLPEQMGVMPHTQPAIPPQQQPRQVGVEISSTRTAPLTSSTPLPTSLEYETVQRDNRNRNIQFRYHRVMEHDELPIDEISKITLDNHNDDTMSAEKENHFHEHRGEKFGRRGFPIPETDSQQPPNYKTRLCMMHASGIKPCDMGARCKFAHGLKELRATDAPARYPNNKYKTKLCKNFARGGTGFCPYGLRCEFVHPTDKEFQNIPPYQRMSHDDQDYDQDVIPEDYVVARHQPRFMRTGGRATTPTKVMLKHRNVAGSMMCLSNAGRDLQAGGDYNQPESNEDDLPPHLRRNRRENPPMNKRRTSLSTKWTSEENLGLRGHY
* marks the source's active call; other numbers are inactive results; nt = no result shown; + = active, no number. Only some compounds are listed: those with a hit (about 2.2% of all), similar ones and a draw of the others.

SMILES | IMP-1 inh | GLD-1 RNA inh | Bcl-xL primary | EBV gp42 block | VIM-2 inh | MEX-5 binding
O=C(Nc1ccncc1)Nc1ccc(F)cc1F | -3.7 | -2.9 | 0.5 | 73.3* | -3.6 | 2.1
COc1ccccc1C(=O)Oc1ccc2c(c1)O/C(=C\c1ccncc1)C2=O | 1.8 | 100.9* | 123.1* | 32.9 | 2.1 | -26.1*
CCc1c(C)nc(SCC(=O)NNC(=O)c2ccco2)[nH]c1=O | -0.3 | 2.3 | 4.3 | nt | -2.7 | -37.0*
COc1ccccc1N(CCC#N)C(=S)Nc1ccc(S(=O)(=O)N2CCOCC2)cc1 | nt | -3.6 | nt | nt | nt | nt
Cc1cccc(C)c1NC(=O)CSc1nnc(-c2ccco2)c(-c2ccco2)n1 | -2.1 | 11.8 | 57.7* | 46.1 | -1.8 | -3.5
Cc1ccc2sc(NNC(=O)c3cc(=O)c4ccccc4o3)nc2c1C | -3.0 | -0.1 | 1.8 | -7.7 | -3.0 | -64.0*
Cc1cccc(-c2n[nH]c(=S)n2Cc2ccccc2)c1 | -1.5 | 1.1 | -16.0 | -1.4 | -2.1 | 1.7
NS(=O)(=O)c1ccc(NC(=O)CSc2cn[nH]n2)cc1 | -4.1 | 2.6 | 2.4 | nt | -1.0 | -1.5
O=C(O)c1cccnc1SC1CC(=O)N(c2ccccc2)C1=O (stereo not drawn) | 5.2* | -2.4 | 7.8 | -9.7 | -0.6 | 2.9
O=C1COc2ccc(C(=O)CSc3nnc(-c4cccs4)n3Cc3ccccc3)cc2N1 | -2.6 | 0.7 | -2.6 | -70.1 | 9.3* | -2.2
CCCC(NC(=O)CCc1c(C)c2cc3c(-c4ccccc4)coc3cc2oc1=O)C(=O)O (stereo not drawn) | -1.6 | 0.0 | 11.3 | nt | 1.1 | 3.2
CCn1c(SC(=O)NC2CCCCC2)nnc1-c1cccs1 | -4.0 | 7.2 | -3.7 | -7.1 | 11.5* | 0.6
Cc1cc(OC(C)C(=O)NCc2ccncc2)c2c(C)c(C)c(=O)oc2c1 (stereo not drawn) | -1.0 | -4.6 | 3.9 | nt | 9.3* | -4.7
COc1cccc(Nc2cc(C)nc3nc(C)nn23)c1 | -0.6 | 0.9 | -1.1 | -10.6 | 10.8* | -1.7
O=C(CCc1nc2ccccc2c(=O)[nH]1)Nc1ccc(F)c([N+](=O)[O-])c1 | -1.5 | 5.5 | 30.3* | 23.5 | -2.3 | -5.5
CCOCCCNC(=O)/C(C#N)=C/c1ccc([N+](=O)[O-])o1 | -0.5 | 45.6* | 33.9* | 7.3 | -0.3 | -1.2
COc1ccc(N(C(=O)C(C)C)S(=O)(=O)c2ccc3ccccc3c2)cc1 | -5.1 | -1.6 | 9.4 | nt | -0.6 | -1.1
O=C(CCNS(=O)(=O)c1ccccc1F)OCc1ccccc1Cl | nt | 2.3 | nt | nt | nt | nt
O=C1c2ccc(-c3ccc4c(c3)C(=O)N(CCCO)C4=O)cc2C(=O)N1CCCO | -1.6 | -3.2 | 6.0 | -22.4 | -1.5 | -2.1
CC(C)(C)c1cc(S(=O)(=O)CCc2ccncc2)cc(C(C)(C)C)c1F | -3.0 | 4.3 | 7.5 | nt | -2.9 | 0.4
Cc1ccn2c(CNCc3cnn(C)c3)c(C(=O)N3CCCCCC3)nc2c1 | -0.9 | -0.6 | 67.0* | nt | -2.2 | nt
N#C/C(=C/c1ccc(-c2ccc(S(N)(=O)=O)cc2)o1)c1nc2ccccc2s1 | -0.9 | -46.5 | 44.9* | 63.8* | -1.4 | nt
CCCCNC(=S)Nc1ccc(OC)nc1 | -1.6 | 49.5* | 56.0* | 24.6 | 0.0 | -17.4
COc1ccc(NC(=S)NNc2ccc(S(=O)(=O)Nc3ccccc3C(=O)O)cc2[N+](=O)[O-])cc1 | -2.1 | -0.6 | 24.4 | -4.7 | -2.1 | -87.2*
COc1ccc(CC(=O)NNC(=O)c2ccc(NC(C)=O)cc2)cc1 | 9.6* | 6.8 | 2.6 | -5.7 | -1.4 | -0.2
O=C(O)c1cnc2ccccc2n1 | -3.5 | 6.2 | 6.7 | -23.4 | -1.9 | -0.7
O=C(C1CCN(S(=O)(=O)c2ccc(Cl)cc2)CC1)N1CCN(c2ccccn2)CC1 | nt | 0.1 | 1.1 | nt | nt | nt
Cn1c(=O)c(NC2CCCCC2)c2c3c(cccc31)C(=O)c1ccccc1-2 | 5.9* | nt | nt | 139.3* | 7.2 | nt
O=C(Nc1cccc(Cl)c1Cl)C1CCN(C(=O)c2cccs2)CC1 | -3.4 | 6.5 | 1.1 | nt | 0.2 | 0.2
COc1ccc(Cn2c(N)c(C#N)c3nc4ccccc4nc32)cc1OC | -2.8 | -10.2 | -4.7 | -12.0 | -0.7 | -9.5
